Assay outcomes from PubChem.
Compounds with a hit are over-represented: about 2.3% of the library has one in this group of screens.
TRPC6 act – activates the mouse TRPC6 cation channel; Q61143; HEK293-TRPC6 membrane potential dye fluorescence; hits give high values; B-score at 10 µM; actives 0.13% (n = 310,000); AID 2550;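 active means B-score of the integrated fluorescence ratio above library mean plus 3 SD, and starting fluorescence ratio within library mean plus 5 SD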;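 further: higher score means more depolarization so channel activation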
Target sequence (Q61143 whole entry, looked up): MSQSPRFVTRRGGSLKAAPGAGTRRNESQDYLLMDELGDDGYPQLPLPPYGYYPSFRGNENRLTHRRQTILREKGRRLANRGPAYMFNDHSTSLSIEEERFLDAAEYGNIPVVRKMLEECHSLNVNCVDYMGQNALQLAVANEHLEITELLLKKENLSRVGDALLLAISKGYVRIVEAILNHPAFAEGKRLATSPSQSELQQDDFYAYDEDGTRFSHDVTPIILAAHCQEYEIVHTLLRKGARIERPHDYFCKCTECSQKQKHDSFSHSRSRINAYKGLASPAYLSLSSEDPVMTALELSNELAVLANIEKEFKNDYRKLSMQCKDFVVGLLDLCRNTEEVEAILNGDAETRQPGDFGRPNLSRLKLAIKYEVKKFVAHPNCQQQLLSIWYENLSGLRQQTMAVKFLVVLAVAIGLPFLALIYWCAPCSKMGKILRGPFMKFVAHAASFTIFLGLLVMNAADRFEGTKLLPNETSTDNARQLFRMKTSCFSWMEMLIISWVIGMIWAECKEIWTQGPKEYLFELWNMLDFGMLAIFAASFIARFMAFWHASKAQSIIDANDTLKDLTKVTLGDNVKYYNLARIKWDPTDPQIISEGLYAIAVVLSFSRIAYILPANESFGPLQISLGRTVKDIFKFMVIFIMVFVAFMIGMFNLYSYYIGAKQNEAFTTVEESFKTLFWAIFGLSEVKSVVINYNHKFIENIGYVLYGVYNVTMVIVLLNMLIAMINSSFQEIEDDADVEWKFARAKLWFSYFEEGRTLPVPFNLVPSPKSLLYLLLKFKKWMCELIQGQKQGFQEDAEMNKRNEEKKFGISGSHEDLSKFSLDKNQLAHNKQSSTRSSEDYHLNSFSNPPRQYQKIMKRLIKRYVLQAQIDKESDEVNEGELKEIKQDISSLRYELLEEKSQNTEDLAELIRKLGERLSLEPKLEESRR
TRPC4 agonist – TRPC4 (mouse) channel activation. HEK293 TRPC4beta/mu-opioid, Fluo4 calcium fluorescence; hits give high values. B-score at 10 µM. actives 0.49% (n = 310,000);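 active means B-score above 5 SD of library B-scores, and initial fluorescence ratio not above library mean plus 5 SD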;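 further: positive B-score marks a calcium rise read as TRPC4 activation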
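System: HEK293 cells stably co-expressing mouse TRPC4beta and mu-opioid receptor; Schedule: Fluo4 dye loading 45 min at room temperature, 110 s recording; Detection: Fluo4 fluorescence, kinetic; Evaluation: B-scored integrated calcium fluorescence ratio; Controls: buffer (low) and maximal DAMGO (high).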
TRPC4 potent – TRPC4 (mouse) allosteric potentiation | Q9QUQ5 | HEK293 TRPC4beta/mu-opioid, DAMGO EC20, Fluo-4 Ca2+ flux; hits give high values | B-score at 10 µM | actives 0.42% (n = 310,000);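 active means B-score of calcium response area above 5 SD of library B-scores, with initial fluorescence ratio within 5 SD of library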
TRPC6 inhibitor – mouse TRPC6 channel inhibition. AID 2553. actives 1.1% (n = 310,000). Q61143. B-score at 10 µM. HEK293-TRPC6, membrane potential dye, ACh-evoked depolarization; hits give low values;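 active means B-score under library mean minus 3 SD, initial fluorescence not abnormally high, positive integrated signal ratio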;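 further: B-score derived from integrated fluorescence ratio over the kinetic read; more negative B-score means stronger inhibition of depolarization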
TRPC4 inh – blocks the mouse TRPC4 cation channel | HEK293 TRPC4beta/mu-opioid, DAMGO-evoked Fluo4 calcium flux; hits give low values | AID 2247 | Q9QUQ5 | actives 0.39% (n = 300,000) | B-score at 10 µM;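 active means B-score over 3 SD under the library average, no early fluorescence shift, positive overall ratio signal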
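Assay system – HEK293 line stably carrying TRPC4beta and mu-opioid receptor · Doses – single dose · Detection – Fluo4 calcium-dye fluorescence, kinetic read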
TRPC4 spec 2 – second check of whether TRPC6 inhibitors also affect mouse TRPC4; shares compounds with TRPC6 inhibitor; HEK293 TRPC4/MOR, membrane potential dye fluorescence; channel activated by saturating DAMGO dose; inhibition, % at 10 µM; actives 42% (n = 920); AID 2776;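 active means compounds whose fluorescence signal differed from control wells by over 3 SD, either direction, in both duplicate plates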
TRPC4 spec – selectivity of TRPC6 inhibitors: effect on mouse TRPC4; shares compounds with TRPC6 inhibitor; HEK293 TRPC4/mu-opioid, membrane potential fluorescence; activity change, negative = inhibition, % at 10 µM; actives 61% (n = 920); AID 2777;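 active means rise or fall in signal beyond 3 SD of buffer-only wells in both replicate plates, either sign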;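 further: integrated kinetic ratio of fluorescence range over baseline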
HEK293 MPD ctr 2-1 – second check of TRPC6 inhibitor effects in parental HEK293 cells. signal change vs control, % at 10 µM. parental HEK293 membrane potential dye fluorescence; maximal acetylcholine challenge after compound addition. shares compounds with TRPC6 inhibitor. actives 31% (n = 920);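 active means membrane potential signal moving either way by over 3 SD of the maximum-effect control, in both duplicate plates, meaning non-specific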
HEK293 MPD ctr-1 – checks TRPC6 inhibitor effects in parental HEK293 cells; actives 60% (n = 920); parental HEK293 membrane potential dye fluorescence; AID 2780; membrane potential signal change, % at 10 µM; shares compounds with TRPC6 inhibitor;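 active means membrane potential signal shifting up or down by more than 3 SD of buffer-only wells, on both duplicate plates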
HEK293 MPD ctr-2 – checks TRPC6 modulator effects in parental HEK293 cells. shares compounds with TRPC6 inhibitor. membrane potential dye fluorescence. membrane potential signal change, % at 10 µM. actives 51% (n = 2,400);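 active means membrane potential signal moves up or down beyond 5 SD from buffer-only wells, on both duplicate plates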
HEK293 MPD ctr 2-2 – second check of TRPC6 modulator effects in parental HEK293 cells | shares compounds with TRPC6 inhibitor | actives 14% (n = 2,400) | membrane potential dye fluorescence; after compound, maximal acetylcholine stimulation | inhibition, % at 10 µM | AID 488926;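 active means membrane potential signal drops by more than 5 SD from the mean control signal, in both duplicate plates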
TRPC4 ctr mod – tests whether TRPC6 modulators also affect mouse TRPC4 | actives 69% (n = 2,400) | shares compounds with TRPC6 inhibitor | percent change from control (negative = decrease, positive = increase), % at 10 µM | HEK293 TRPC4/mu-opioid, membrane potential fluorescence;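 active means membrane potential signal moved up or down beyond 5 SD of buffer control wells, in both duplicate plates, actives on both sides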
TRPC4/MOR inh 2 – second check of whether TRPC6 modulators also affect mouse TRPC4; shares compounds with TRPC6 inhibitor; inhibition, % at 10 µM; actives 55% (n = 2,400); HEK293 TRPC4/mu-opioid, membrane potential dye fluorescence; stimulated with maximal-effect DAMGO;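 active means drop in membrane potential signal beyond 5 SD of the control wells in both duplicate plates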;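 further: TRPC4 counter screen for TRPC6 hits run under conditions tuned for TRPC6 not TRPC4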
TRPC6 block conf – confirmation of mouse TRPC6 inhibitors. actives 43% (n = 3,300). AID 488960. inhibition, % at 10 µM. HEK293-TRPC6, membrane potential dye, ACh-evoked depolarization. shares compounds with TRPC6 inhibitor;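 active means fluorescence ratio falls more than 5 SD below the full-stimulation control mean, in both duplicate runs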;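 further: integrated fluorescence ratio of peak minus minimum over baseline after agonist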
TRPC6 act confirm – confirmation of mouse TRPC6 activators | shares compounds with TRPC6 inhibitor | activation, % at 10 µM | actives 11% (n = 2,800) | HEK293-TRPC6 membrane potential dye fluorescence, FDSS;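 active means ratio signal rise beyond 5 SD above unstimulated control wells' mean, seen in both duplicate runs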
Hits are given with their value.

How did O=C1CCC([N+](=O)[O-])C(c2ccccc2C(F)(F)F)N1 (configuration not stated) do in these assays?
TRPC6 act: inactive; TRPC4 agonist: inactive; TRPC4 potent: inactive; TRPC6 inhibitor: -5.1; TRPC4 inh: inactive; HEK293 MPD ctr-2: inactive; HEK293 MPD ctr 2-2: inactive; TRPC4 ctr mod: inactive; TRPC4/MOR inh 2: inactive; TRPC6 block conf: inactive; TRPC6 act confirm: inactive

What do the screens show for `Cc1ccc(C)c(N2CCN(C(=O)c3ccc(CS(=O)(=O)c4ccccc4C)o3)CC2)c1`?
TRPC6 act: inactive; TRPC4 agonist: inactive; TRPC4 potent: inactive; TRPC6 inhibitor: -8.8; TRPC4 inh: inactive; TRPC4 spec 2: inactive; TRPC4 spec: inactive; HEK293 MPD ctr 2-1: inactive; HEK293 MPD ctr-1: inactive; TRPC6 block conf: inactive; TRPC6 act confirm: inactive

What do the screens show for `CCN1CCN(c2ccc(N3CCN(C(=O)c4ccc(Br)o4)CC3)nn2)CC1`?
TRPC6 act: inactive; TRPC4 agonist: inactive; TRPC4 potent: inactive; TRPC6 inhibitor: inactive; TRPC4 inh: inactive

How did O=C(O)c1ccc(CN2C(=O)CSC2=S)cc1 do in these assays?
TRPC6 act: inactive; TRPC4 agonist: inactive; TRPC4 potent: inactive; TRPC6 inhibitor: inactive; TRPC4 inh: inactive

Results for O=C1c2cnc3ncnn3c2CC2c3ccccc3CCN12 (configuration not stated) ?
TRPC6 act: inactive; TRPC4 agonist: inactive; TRPC4 potent: inactive; TRPC6 inhibitor: -5; TRPC4 inh: inactive; HEK293 MPD ctr-2: -105%; HEK293 MPD ctr 2-2: inactive; TRPC4 ctr mod: -20%; TRPC4/MOR inh 2: inactive; TRPC6 block conf: inactive; TRPC6 act confirm: inactive

Results for COc1ccc(CNc2ccc(Cl)cc2)cc1Cn1ccnc1 ?
TRPC6 act: inactive; TRPC4 agonist: inactive; TRPC4 potent: inactive; TRPC6 inhibitor: -5.2; TRPC4 inh: inactive; HEK293 MPD ctr-2: inactive; HEK293 MPD ctr 2-2: inactive; TRPC4 ctr mod: inactive; TRPC4/MOR inh 2: 56%; TRPC6 block conf: inactive; TRPC6 act confirm: inactive

What do the screens show for `O=C(CCCN1C(=O)c2cccc3cccc(c23)C1=O)N1CCN(c2ccccc2)CC1`?
TRPC6 act: inactive; TRPC4 agonist: inactive; TRPC4 potent: inactive; TRPC6 inhibitor: inactive; TRPC4 inh: inactive

How did CCOC(=O)N1CCC(N2Cc3cccc(C(=O)Nc4ccc(OCC)cc4)c3C2=O)CC1 do in these assays?
TRPC6 act: inactive; TRPC4 agonist: inactive; TRPC4 potent: inactive; TRPC6 inhibitor: inactive; TRPC4 inh: inactive

How did COc1cccc(C(=O)NC2CC3CCCC(C2)N3S(=O)(=O)c2ccccc2)c1 (configuration not stated) do in these assays?
TRPC6 act: inactive; TRPC4 agonist: inactive; TRPC4 potent: inactive; TRPC6 inhibitor: inactive; TRPC4 inh: inactive

What do the screens show for `O=C(Cn1cncn1)c1ccccc1Br`?
TRPC6 act: inactive; TRPC4 agonist: inactive; TRPC4 potent: inactive; TRPC6 inhibitor: inactive; TRPC4 inh: inactive

Results for CCc1ccc(OCC2NCCc3cc(OC)c(OC)cc32)cc1 (configuration not stated) ?
TRPC6 act: inactive; TRPC4 agonist: inactive; TRPC4 potent: inactive; TRPC6 inhibitor: -5.82; TRPC4 inh: inactive; HEK293 MPD ctr-2: inactive; HEK293 MPD ctr 2-2: inactive; TRPC4 ctr mod: inactive; TRPC4/MOR inh 2: 45.5%; TRPC6 block conf: inactive; TRPC6 act confirm: inactive

How did O=C(c1ccco1)N1CCN(S(=O)(=O)c2ccc(Oc3ccccc3)cc2)CC1 do in these assays?
TRPC6 act: inactive; TRPC4 agonist: inactive; TRPC4 potent: inactive; TRPC6 inhibitor: -12.7; TRPC4 inh: inactive; TRPC4 spec 2: inactive; TRPC4 spec: 2.1%; HEK293 MPD ctr 2-1: 232.5%; HEK293 MPD ctr-1: 1.1%; TRPC6 block conf: inactive; TRPC6 act confirm: inactive

What do the screens show for `O=C(Nc1ccc2oc(=O)ccc2c1)c1cc2ccccc2o1`?
TRPC6 act: inactive; TRPC4 agonist: inactive; TRPC4 potent: inactive; TRPC6 inhibitor: inactive; TRPC4 inh: inactive

What do the screens show for `O=C1Cc2cc(NS(=O)(=O)c3cc(F)ccc3F)cc3c2N1CCC3`?
TRPC6 act: inactive; TRPC4 agonist: inactive; TRPC4 potent: inactive; TRPC6 inhibitor: inactive; TRPC4 inh: inactive

What do the screens show for `O=C(CCC(=O)c1cccs1)NCc1cccc(Cl)c1`?
TRPC6 act: inactive; TRPC4 agonist: inactive; TRPC4 potent: inactive; TRPC6 inhibitor: inactive; TRPC4 inh: inactive

What do the screens show for `Cc1cc(/C=N/NC(N)=S)c(C)n1-c1ccc(Cl)c(Cl)c1`?
TRPC6 act: inactive; TRPC4 agonist: inactive; TRPC4 potent: inactive; TRPC6 inhibitor: inactive; TRPC4 inh: inactive

What do the screens show for `CC(=O)Nc1ccc(S(=O)(=O)NC2=C(N3CCN(Cc4ccccc4)CC3)C(=O)c3ccccc3C2=O)cc1`?
TRPC6 act: inactive; TRPC4 agonist: inactive; TRPC4 potent: inactive; TRPC6 inhibitor: -6.56; TRPC4 inh: -6; HEK293 MPD ctr-2: -224.5%; HEK293 MPD ctr 2-2: inactive; TRPC4 ctr mod: -34.0%; TRPC4/MOR inh 2: 90.5%; TRPC6 block conf: 68.0%; TRPC6 act confirm: inactive
